pEC50: −log10 of the molar value. The source made the active and inactive calls. No cut-off for these calls is given here.
Tests used:
[1] = target: Delta-aminolevulinic acid dehydratase (Pseudomonas aeruginosa (strain ATCC 15692 / PAO1 / 1C / PRS 101 / LMG12228)) (UniProt Q59643); test: Stimulation of Pseudomonas aeruginosa PAO1 recombinant PBGS using 5 mM 5-ALA as substrate at 50 to 200 uM at pH 8 by buffer scan assay in presence of KCl
[2] = target: Delta-aminolevulinic acid dehydratase (Pseudomonas aeruginosa (strain ATCC 15692 / PAO1 / 1C / PRS 101 / LMG12228)) (UniProt Q59643); test: Activation of Pseudomonas aeruginosa PAO1 recombinant PBGS using 0.2 mM 5-ALA as substrate at 10 to 10000 uM at pH 7.5 by buffer scan assay in presence of 10 mM MgCl2
[3] = target: T1, Delta-aminolevulinic acid dehydratase, chloroplastic (Pisum sativum) (UniProt P30124); test: Inhibition of Pisum sativum PBGS using 5-ALA as substrate at 8 to 2000 uM after 30 mins by nondenaturing PAGE analysis; details: Lathyrus oleraceus
T1 sequence (whole entry): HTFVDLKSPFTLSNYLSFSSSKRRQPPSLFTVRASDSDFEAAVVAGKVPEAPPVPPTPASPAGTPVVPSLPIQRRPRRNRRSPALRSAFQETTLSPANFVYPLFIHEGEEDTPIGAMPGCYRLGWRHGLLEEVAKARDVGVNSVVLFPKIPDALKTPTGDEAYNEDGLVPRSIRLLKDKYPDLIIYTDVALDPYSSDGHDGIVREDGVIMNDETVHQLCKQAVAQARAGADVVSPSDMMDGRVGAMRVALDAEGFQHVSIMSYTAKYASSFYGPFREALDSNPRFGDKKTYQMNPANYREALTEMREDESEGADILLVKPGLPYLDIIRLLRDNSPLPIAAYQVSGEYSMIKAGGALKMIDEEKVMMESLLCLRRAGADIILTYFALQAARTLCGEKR

[4] = target: T2, Delta-aminolevulinic acid dehydratase (Escherichia coli (strain K12)) (UniProt P0ACB2); test: Stimulation of Escherichia coli recombinant PBGS assessed as reduction in Mg2+-induced conversion of dimer to octamer at 8 to 2000 uM by nondenaturing PAGE analysis
T2 sequence (whole entry): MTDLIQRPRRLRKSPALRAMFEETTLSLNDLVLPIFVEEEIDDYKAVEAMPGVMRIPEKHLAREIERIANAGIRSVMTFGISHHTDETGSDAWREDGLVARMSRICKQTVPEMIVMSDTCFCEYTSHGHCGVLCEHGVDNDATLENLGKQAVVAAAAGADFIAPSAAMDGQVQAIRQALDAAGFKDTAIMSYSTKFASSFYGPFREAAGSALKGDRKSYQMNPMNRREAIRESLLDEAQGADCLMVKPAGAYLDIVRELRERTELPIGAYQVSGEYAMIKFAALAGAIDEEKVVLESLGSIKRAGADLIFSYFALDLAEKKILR
How it was run: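 EcPBGS (3 μg) preincubated 20 min at 37 °C in BTP pH 8.1 buffer with varied Mg2+, Zn2+ and wALADin1. Run on 7.5% nondenaturing PAGE; Coomassie stain plus in-gel activity with 500 μM 5-ALA and Ehrlich's reagent.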

[5] = target: Delta-aminolevulinic acid dehydratase (Pseudomonas aeruginosa (strain ATCC 15692 / PAO1 / 1C / PRS 101 / LMG12228)) (UniProt Q59643); test: Stimulation of Pseudomonas aeruginosa PAO1 recombinant PBGS assessed as stabilization of dimeric form at 8 to 2000 uM by nondenaturing PAGE analysis in presence of Mg2+ and K+
How it was run: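 PaPBGS (3 μg) preincubated 20 min at 37 °C in assay buffer with 1 mM Mg2+, 100 mM K+ and wALADin1, no 5-ALA. Run on 7.5% nondenaturing PAGE at 4 °C for 15–20 h. Coomassie for oligomer state; in-gel activity with 500 μM 5-ALA stained with Ehrlich's reagent.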

[6] = target: Delta-aminolevulinic acid dehydratase (Pseudomonas aeruginosa (strain ATCC 15692 / PAO1 / 1C / PRS 101 / LMG12228)) (UniProt Q59643); test: Stimulation of Pseudomonas aeruginosa PAO1 recombinant PBGS assessed as stabilization of dimeric form at 8 to 2000 uM by nondenaturing PAGE analysis in presence of Mg2+ and K+ and 5-ALA
[7] = target: Delta-aminolevulinic acid dehydratase (Pseudomonas aeruginosa (strain ATCC 15692 / PAO1 / 1C / PRS 101 / LMG12228)) (UniProt Q59643); test: Stimulation of Pseudomonas aeruginosa PAO1 recombinant PBGS using 5-ALA as substrate at 10 to 1000 uM at pH 8 in presence of 0.1 to 10000 uM MgCl2
[8] = target: Delta-aminolevulinic acid dehydratase (Yersinia enterocolitica W22703) (UniProt F4MUJ9); test: Stimulation of Yersinia enterocolitica recombinant PBGS expressed in Escherichia coli using 5-ALA as substrate at 10 to 1000 uM at pH 8 in presence of MgCl2 and KCl
Chain of Delta-aminolevulinic acid dehydratase (Yersinia enterocolitica W22703) (F4MUJ9 as listed by the source): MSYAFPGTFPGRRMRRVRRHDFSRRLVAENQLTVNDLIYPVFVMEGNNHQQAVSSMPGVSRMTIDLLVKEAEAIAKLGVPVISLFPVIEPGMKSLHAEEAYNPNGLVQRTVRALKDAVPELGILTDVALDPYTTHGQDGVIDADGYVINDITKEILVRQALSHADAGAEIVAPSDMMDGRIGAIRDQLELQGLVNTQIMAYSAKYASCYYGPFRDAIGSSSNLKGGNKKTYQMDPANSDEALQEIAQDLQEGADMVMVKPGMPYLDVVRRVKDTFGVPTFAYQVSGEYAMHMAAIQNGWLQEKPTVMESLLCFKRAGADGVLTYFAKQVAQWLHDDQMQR

[9] = target: Delta-aminolevulinic acid dehydratase (Pseudomonas aeruginosa (strain ATCC 15692 / PAO1 / 1C / PRS 101 / LMG12228), UniProt Q59643); test: Stimulation of Pseudomonas aeruginosa PAO1 recombinant PBGS using 5-ALA as substrate
Chain of Delta-aminolevulinic acid dehydratase (Q59643 whole entry): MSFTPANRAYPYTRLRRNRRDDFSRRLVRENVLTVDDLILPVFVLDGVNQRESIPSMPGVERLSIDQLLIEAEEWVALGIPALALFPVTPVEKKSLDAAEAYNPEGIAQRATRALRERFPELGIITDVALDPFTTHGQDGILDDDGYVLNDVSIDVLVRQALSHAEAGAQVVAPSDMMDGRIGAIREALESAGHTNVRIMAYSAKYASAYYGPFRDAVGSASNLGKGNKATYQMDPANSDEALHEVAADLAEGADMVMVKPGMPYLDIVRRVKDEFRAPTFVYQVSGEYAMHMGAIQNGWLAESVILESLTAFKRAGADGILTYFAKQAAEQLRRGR
How it was run: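 His-tagged PaPBGS at 150 nM subunit in 100 mM Tris-HCl pH 8.0 with 1 mM MgCl2, 100 mM KCl and 0.2 mM 5-ALA, 10 min at 36 °C, with turnover at most 30%. Porphobilinogen read with Ehrlich's reagent. Activity normalized to 6.7% DMSO control as 100%. EC50 from variable-slope agonist fit.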

[10] = target: T3, Delta-aminolevulinic acid dehydratase (Wolbachia sp. subsp. Brugia malayi (strain TRS)) (UniProt Q5GSR3); details: 25 to 2500 uM
T3 sequence (whole entry): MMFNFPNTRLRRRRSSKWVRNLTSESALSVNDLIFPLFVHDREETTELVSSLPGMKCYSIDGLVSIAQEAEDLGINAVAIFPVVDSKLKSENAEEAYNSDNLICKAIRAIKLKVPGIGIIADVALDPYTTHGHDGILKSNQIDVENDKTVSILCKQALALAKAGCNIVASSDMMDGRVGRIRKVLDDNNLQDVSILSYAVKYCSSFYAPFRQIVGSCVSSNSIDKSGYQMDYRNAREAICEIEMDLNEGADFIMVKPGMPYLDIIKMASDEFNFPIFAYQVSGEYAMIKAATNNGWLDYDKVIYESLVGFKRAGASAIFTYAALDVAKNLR

[11] = target: T3, Delta-aminolevulinic acid dehydratase (Wolbachia sp. subsp. Brugia malayi (strain TRS)); details: 25 to 2500 uM; remark: listed apart in the source

Chain of Delta-aminolevulinic acid dehydratase (Pseudomonas aeruginosa (strain ATCC 15692 / PAO1 / 1C / PRS 101 / LMG12228)) (Q59643 whole entry): as the sequence (Q59643 whole entry) above

Structure (SMILES): O=C(O)c1ccc2c(c1)nc(CCNC(=O)c1cccs1)n2Cc1cccc(C(F)(F)F)c1
- Activity [1]: Active
- Activity [2]: Active
- inhibition [3]: Active
- Activity [4]: Active
- Activity [5]: inactive
- Activity [6]: inactive
- Activity [7]: Active
- Activity [8]: Active
- pEC50 [9]: 4.16
- inhibition [10]: Active
- inhibition [11]: inactive

Reference: ChEMBL document CHEMBL3286371, “wALADin benzimidazoles differentially modulate the function of porphobilinogen synthase orthologs” (J Med Chem, 2014)
